# Screens from PubChem BioAssay.
# Yeast growth inh: chemicals that inhibit yeast BB579 growth in restrictive medium (lifespan-shortening candidates) | S. cerevisiae BB579 growth, OD615, 48 h | inhibition, % at 10 µM | 140,000 tested, 0.51% active | AID 804;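 active = inhibition above a set limit, 3 SD over the mean compound inhibition, cut at about 44% in these data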
#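 test system = yeast BB579 (DeaD) | buffer or medium = restrictive CSMM-D medium | doses = single compound dose of 10 µM, 0.25% DMSO final | times = 4 h preincubation and 48 h exposure at 30 °C | technique = culture absorbance at 615 nm | benchmarks = amphotericin B 10 µg/mL, positive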
# Cl transport mod: modulators of human KCC2 chloride dependent transport | B-score of Tl+ flux slope (higher = more flux/activation; lower = inhibition) at 10 µM | KCC2 cells, thallium flux FluoZin-2 fluorescence | Q9H2X9 | 190,000 tested, 2.2% active;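 active = thallium flux slope and its plate-corrected score both differing from the plate sample mean at a set confidence after two filtering rounds, in either direction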;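 also: slope of fluorescence scaled to starting intensity during 10 to 20 s after thallium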
# Target sequence (Q9H2X9 whole entry, looked up): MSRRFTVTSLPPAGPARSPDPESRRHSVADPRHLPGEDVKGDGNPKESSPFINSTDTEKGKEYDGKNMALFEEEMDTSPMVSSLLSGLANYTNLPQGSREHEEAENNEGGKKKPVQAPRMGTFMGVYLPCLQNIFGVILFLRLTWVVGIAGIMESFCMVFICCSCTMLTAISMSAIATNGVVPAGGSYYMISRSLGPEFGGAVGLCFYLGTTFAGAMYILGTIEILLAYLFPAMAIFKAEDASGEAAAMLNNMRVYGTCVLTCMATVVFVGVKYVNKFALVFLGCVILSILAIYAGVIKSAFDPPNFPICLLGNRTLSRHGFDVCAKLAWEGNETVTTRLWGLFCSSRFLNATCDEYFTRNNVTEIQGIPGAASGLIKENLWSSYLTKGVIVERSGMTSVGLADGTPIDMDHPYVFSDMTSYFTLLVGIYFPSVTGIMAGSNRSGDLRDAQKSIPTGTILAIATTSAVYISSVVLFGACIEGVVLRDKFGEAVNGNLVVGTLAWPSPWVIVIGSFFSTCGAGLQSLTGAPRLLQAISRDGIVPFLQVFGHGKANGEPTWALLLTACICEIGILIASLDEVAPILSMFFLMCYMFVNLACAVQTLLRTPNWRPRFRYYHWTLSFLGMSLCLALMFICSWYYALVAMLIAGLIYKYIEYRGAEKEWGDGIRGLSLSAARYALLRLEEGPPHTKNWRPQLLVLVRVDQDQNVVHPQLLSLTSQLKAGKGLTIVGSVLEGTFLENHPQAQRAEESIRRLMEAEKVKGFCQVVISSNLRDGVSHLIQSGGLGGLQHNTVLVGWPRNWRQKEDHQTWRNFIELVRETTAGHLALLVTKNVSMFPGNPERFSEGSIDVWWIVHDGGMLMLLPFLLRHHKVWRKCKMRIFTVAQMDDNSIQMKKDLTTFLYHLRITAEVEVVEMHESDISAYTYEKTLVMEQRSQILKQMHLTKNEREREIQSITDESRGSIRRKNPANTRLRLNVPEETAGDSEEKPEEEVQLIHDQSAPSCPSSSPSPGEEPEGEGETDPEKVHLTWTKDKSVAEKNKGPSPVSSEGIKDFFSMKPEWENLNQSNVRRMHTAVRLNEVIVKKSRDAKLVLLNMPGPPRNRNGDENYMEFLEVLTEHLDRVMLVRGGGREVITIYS
# WT yeast gro inh: growth inhibition of WT yeast, mitochondrial fusion screen | 190,000 tested, 2.1% active | mitochondrial fusion phenotypic screen, WT strain | AID 1362 | inhibition, % at 10 µM; in the data active = inhibition above about 58%; tested in S. cerevisiae
# RAM inhibit: blocks the yeast RAM network; inhibition, % at 50 µM; AID 868; S. cerevisiae dse1pr::URA3 reporter, 5-FOA growth OD615, 2 d; analog-sensitive cbk1-as2 kinase mutant strain; 190,000 tested, 1.8% active;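 active = inhibition above a set limit, 3 SD over mean compound inhibition, cut at about 8.4% in these data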;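 also: 0% = DMSO-only wells with no growth and 100% = 10 µM 1-NA-PP1 full growth; inhibition rescues growth on 5-FOA so higher OD means more RAM inhibition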
# Yeast lifespan up: extends the lifespan of yeast. S. cerevisiae growth with nicotinamide, OD615; deaD strain in restrictive glucose medium. inhibition of the nicotinamide effect, % at 10 µM. 130,000 tested, 0.68% active;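 active = inhibition above a set limit, placed 3 SD over the median of all compounds, cut at about 26% in these data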;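 also: 0% = nicotinamide-treated wells and 100% = cells grown without nicotinamide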
#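 Assay system: DeaD-strain S. cerevisiae. Medium: CSMM-D glucose medium, restrictive. Reagent: nicotinamide, 1.5 mM, co-present with compound. Compound: 10 µM single point, 0.25% DMSO. Schedule: culture preincubation 4 h, compound exposure 48 h, both 30 °C. Detection: absorbance at 615 nm.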
# Numbers without * were called inactive; / = no result shown. Only some compounds are listed: those with a hit (about 5.5% of all), similar ones and a draw of the others.
SMILES,Yeast growth inh,Cl transport mod,WT yeast gro inh,RAM inhibit,Yeast lifespan up
CC(C)C(=O)Nc1nc2cc3c(cc2s1)OCO3,-2.4,/,-0.5,2.2,-9.7
COc1cc(/C=C2\SC(=O)N(CC(=O)Nc3cccc(C)c3)C2=O)cc([N+](=O)[O-])c1O,/,-2.77,5.5,5.5,/
O=C(/C=C/c1ccc(F)cc1)NCCc1ccc2c(c1)OCCO2,-30.1,-0.696,2.9,1.5,-6.5
CN(C)c1ccc(NC(=O)c2sc(SCC(=O)Nc3ccc(Br)cc3)nc2N)cc1,-43.1,/,18.7,8.7*,-0.5
COC(=O)C1=C(C(=O)OC)[C@@H]2N(C)c3ccccc3[C@@]23C[C@@H](CO)N(C(=O)NCCBr)C3=N1,/,0.0116,/,/,/
CC(C)Oc1ccc(C(=O)NC2(C(F)(F)F)NC(=O)N(CCCc3ccccc3)C2=O)cc1 (configuration not stated),-43.2,1.06,64.9*,0.1,1.9
NC1=NC(=O)/C(=C/c2c(OS(=O)(=O)c3ccc(Cl)cc3)ccc3ccccc23)S1,-18.7,0.413,5.0,6.7,9.5
Clc1cccc(Cl)c1CSc1nnc(/C=C/c2ccccc2)o1,-59.5,-0.606,24.3,10.7*,1.3
O=C(Nc1ccccc1Cl)c1ccccc1Cl,2.9,0.653,-18.5,0.5,-16.2
Cc1ccccc1NC(=O)CSc1nc(COc2ccccc2)nc2ccccc12,6.1,0.0244,5.6,9.7*,-10.2
CCOC(=O)c1cnc(SC)nc1Oc1cccc(NS(=O)(=O)c2ccc(Cl)cc2)c1,-62.5,/,0.4,9.2*,6.8
CCc1ccc(CCC(=O)Nc2ccccc2C(=O)O)o1,-0.8,-1.1,77.3*,-0.6,-20.7
CCCc1cc(=O)oc2cc(OCc3cccc(OC)c3)c(Cl)cc12,-3.9,-1.24,9.3,10.9*,2.2
Cc1ccc(-c2ncccc2OC(=O)C23CC4CC(CC(C4)C2)C3)cc1,-18.9,-0.047,72.8*,3.7,-9.6
CN(Cc1ccccc1)S(=O)(=O)c1ccc(Cl)c(C(=O)NCc2ccc3c(c2)OCO3)c1,-21.9,-1.23,-4.6,3.8,6.4
COc1ccc(COc2cc(-c3cccc(OC)c3)nc3ccc(NC(=O)c4ccc(N(C)C)cc4)cc23)cc1,-28.6,0.905,8.9,5.5,1.7
CCc1cc2c(cc(C(=O)O)n2C)s1,57.8*,-0.392,-8.8,-0.6,-6.1
O=C(CN1CCN(c2ncc(C(F)(F)F)cc2Cl)CC1)NCCNc1ncc(C(F)(F)F)cc1Cl,92.7*,0.454,-1.9,3.3,-24.8
Cc1cc(C)c(N2CCN(S(=O)(=O)N3CCCCCC3)CC2)c(C)c1,-68.0,0.498,60.7*,11.0*,-6.4
COc1ccc(C(=O)NC(=S)NC(C)(C)C)cc1Br,-1.1,4.05*,31.6,0.8,-0.3
CCCCCOc1ccc(CSc2n[nH]c(C)n2)cc1,/,0.00559,79.8*,0.2,/
COc1ccc(NC(=O)CN(c2ccc(C)cc2)S(C)(=O)=O)c(OC)c1,-15.9,/,62.0*,1.2,-8.3
c1ccc(-c2nc(CSc3nnc(-c4cccs4)o3)cs2)cc1,-44.1,-2.29,19.1,9.9*,-9.3
Cc1ccc(S(=O)(=O)N(CC(=O)Nc2ccccc2C(=O)O)c2ccc(Cl)cc2)cc1,/,-2.2,8.5,8.5*,/
CCn1c(=O)c2c3c(sc2n2c(=S)[nH]nc12)CCC3,-48.6,0.353,-14.0,-0.9,-6.5
SMILES,Yeast growth inh,Cl transport mod,WT yeast gro inh,RAM inhibit,Yeast lifespan up
CC(C)CC(NC(N)=O)C(=O)Nc1ccc(Oc2ccccc2)cc1 (configuration not stated),/,0.187,4.5,0.0,/
COC(=O)c1sccc1NC(=O)c1cc(-c2cc(C)ccc2C)nc2ccccc12,-36.4,/,1.1,7.8,-7.8
Cn1nnc2ccccc2c1=O,/,1.84,-8.6,1.3,/
CC(C)(C)SCCNC(=O)c1ccc(Cl)c([N+](=O)[O-])c1,-50.4,-0.58,80.8*,-1.8,-5.5
COc1ccc(OC)c(NC(=O)c2ccc(CSc3ncccn3)cc2)c1,/,/,2.0,2.0,/
CCS(=O)(=O)n1nc(-c2ccccc2)nc1NCc1ccco1,-50.9,-0.0492,9.4,-0.4,-14.7
Clc1ccc(CSc2cc3c(nn2)-c2ccccc2CC3)cc1Cl,-33.5,/,37.1,10.5*,-4.6
CCCCCCN(C(=O)CCCCCN1C(=O)NC(c2ccc(-c3ccccc3)cc2)C(C(=O)OCc2ccccc2)=C1C)C(C(=O)NCCCC)c1ccc(OCC(=O)OC)c(C(=O)OC)c1 (configuration not stated),/,-0.297,/,/,/
O=C(OCc1csc(-c2ccccc2)n1)c1ccc(O)cc1,/,-2.03,1.5,-1.3,/
COC(=O)c1ccccc1Oc1nc(Cl)cc(OC)n1,22.5,-0.097,-14.3,-0.5,-4.6
Cc1c(C(=O)N/N=C/C(C)C)[nH]c2ccc([N+](=O)[O-])cc12,-36.0,-0.993,18.1,-0.7,-3.9
CC(=O)C1C(c2ccccc2OC(F)F)NC(=O)NC1(O)C(F)(F)F (configuration not stated),-46.9,-1.38,-4.8,-0.5,-21.8
COc1ccc(NC(=O)C(=O)NNC(=O)c2cccs2)c(OC)c1,-21.4,10.8*,-7.3,2.5,-8.0
CC(NC(=O)CSc1nc(=O)cc(N)n1CCc1ccccc1)c1ccccc1 (configuration not stated),-33.7,-0.218,59.3*,1.2,-35.3
CCn1c(CSc2nc3ccccc3s2)nc2ccccc21,-15.6,-4.19,63.5*,0.4,-4.9
COC(=O)c1sccc1NC(=O)COc1ccc(Cl)cc1Cl,-29.9,0.463,-5.9,2.9,-3.5
CCCC(c1nnnn1Cc1ccc(OC)cc1)N1CCN(c2ccccc2)CC1 (configuration not stated),-30.9,-1.27,5.8,2.1,15.0
O=C(/C=C/c1ccco1)Nc1cccc(NC(=O)/C=C/c2ccco2)n1,-12.4,-1.51,59.5*,1.2,-2.3
CC(C)Cc1ccc(C(C)C(=O)OCC(=O)c2c[nH]c3ccccc23)cc1 (configuration not stated),-27.1,/,69.2*,10.4*,-5.2
Nn1c(=O)c2ccccc2n2c(SCc3ccc(C(F)(F)F)cc3)nnc12,-13.4,-0.986,-19.3,8.6*,-11.0
CC(Oc1ccc(Cl)cc1Cl)C(=O)NCCCCc1ccccc1 (configuration not stated),-24.5,-2.15,61.2*,0.5,-4.5
CCN(CC)C(=O)CSc1nc2sc3c(c2c(=O)n1-c1ccc(C)cc1)CC(C)(C)SC3,-43.7,-0.391,0.6,3.4,-8.8
S=c1[nH]ncn1/N=C/c1cccc(Oc2ccccc2)c1,-30.3,/,72.9*,-0.1,-8.7
CN1CCN(CCCNC(=O)c2ccc(/C=C3/Sc4ccccc4N(Cc4cccc(Cl)c4)C3=O)cc2)CC1,/,0.599,97.1*,-1.6,/
CCOC(=O)c1cc(-c2ccccc2)sc1NC(=O)C(C)N1C(=O)c2ccccc2C1=O (configuration not stated),-38.3,0.00815,15.3,3.2,2.2
CCc1ccc(C2C(C(=O)O)c3ccccc3C(=O)N2C)cc1 (configuration not stated),-36.5,-0.334,-18.5,2.0,-1.9
O=C(NCCN1CCOCC1)C1CCC(=O)N1Cc1ccccc1Cl (configuration not stated),-37.3,-0.683,8.6,-0.6,-3.8
